Reference: ChEMBL document CHEMBL4138068, “Aryl-alkyl-lysines: small molecular membrane-active antiplasmodial agents” (Medchemcomm, 2017)

Experiments:
[1] = Haemolytic activity in human erythrocytes assessed as induction of hemolysis incubated for 1 hr; assay type: cell-based, Erythrocyte
Outline: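 Human erythrocytes from fresh heparinized blood were suspended at 5 vol% in PBS (pH 7.4), mixed 3:1 with serially diluted compound, and incubated 1 h at 37°C. Controls were no compound and 1 vol% Triton X-100. After centrifugation, supernatant A540 gave % haemolysis relative to the Triton control. HC50 is the mean ± SEM of at least two independent experiments, each run in triplicate.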

Plasmodium falciparum [2] = assay: Antimalarial activity against Plasmodium falciparum 3D7 cultured in human O+ erythrocytes assessed as reduction in parasite growth incubated for 48 hrs by SYBR green I based fluorescence assay; assay type: functional, organism-based; details: 3D7, 48 h
Outline: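 Sorbitol-synchronized ring-stage cultures (2% haematocrit, 1% parasitaemia) were exposed to serial dilutions in complete RPMI, top concentration 10 µM, for 48 h. Chloroquine served as positive control and no compound as negative control. Lysis buffer with SYBR Green I (Tris pH 7.5, EDTA, saponin, Triton X-100) was added for 1 h in the dark at 37°C. Fluorescence was read at ex 485/em 530 nm, and IC50 came from sigmoidal curves, checked against Giemsa smears.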

[3] = Selectivity index, ratio of HC50 for haemolytic activity in human erythrocytes to IC50 for antimalarial activity against Plasmodium falciparum 3D7 cultured in human O+ erythrocytes; assay type: toxicity, cell-based; details: read-out: Selectivity Index
Mus musculus [4] = assay: Toxicity in Balb/c mouse assessed as effect on blood electrochemical balance by measuring sodium level at 20 mg/kg, iv; assay type: organism-based; details: in vivo
[5] = Toxicity in Balb/c mouse at 5.5 to 175 mg/kg, iv for 14 days; assay type: organism-based; details: in vivo
Outline: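 Female Balb/c mice, 6-8 weeks old, dosed intravenously in PBS at 175, 55, 17.5 and 5.5 mg/kg. Adverse effects were observed directly for 4 h and mortality for 14 days. LD50 was calculated from survival with the Spearman-Karber equation.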

Mus musculus [6] = assay: Toxicity in Balb/c mouse assessed as effect on blood electrochemical balance by measuring potassium level at 20 mg/kg, iv; assay type: organism-based; details: in vivo
Plasmodium falciparum [7] = assay: Antimalarial activity against […] Plasmodium falciparum RKL9 cultured in human O+ erythrocytes assessed as reduction in parasite growth incubated for 48 hrs by SYBR green I based fluorescence assay; assay type: functional, organism-based; details: RKL9, 48 h
Outline: (§1)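 Sorbitol-synchronized ring-stage cultures (2% haematocrit, 1% parasitaemia) exposed for 48 h to serial dilutions in complete RPMI, top concentration 10µM. CQ was the positive control and drug-free wells the negative control. Growth was read by SYBR Green I lysis buffer, 1 h at 37°C in the dark, fluorescence ex 485/em 530 nm. IC50 came from sigmoidal curve fits, checked by Giemsa smears.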

Mus musculus [8] = assay: Toxicity in Balb/c mouse assessed as effect on creatinine level level at 17.5 mg/kg, iv; details: in vivo
Plasmodium berghei [9] = assay: (§2) Antimalarial activity against Plasmodium berghei ANKA infected in Swiss-Harlan mouse model of cerebral malaria assessed as reduction in parasitemia at 20 mg/kg, ip for 4 days dosed 2 hrs post infection and measured 5 days post infection by Giemsa staining based Peter's 4 day test; assay type: functional; design: scale not given: the % may be the effect or the level left
Outline: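 Female Swiss mice (6-8 weeks) were infected IP with 10⁷ P. berghei ANKA-parasitized RBCs. Two hours later, groups (n=4) received 20 mg/kg IP or PBS control, repeated every 24 h for four days. Parasitemia was read on day 5 from Giemsa-stained tail-blood smears, and survival was followed until death.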

Mus musculus [10] = assay: Toxicity in Plasmodium berghei ANKA infected in Swiss-Harlan mouse model of cerebral malaria assessed as induction of mouse death at 30 mg/kg, ip for 4 days dosed 2 hrs post infection and measured 5 days post infection by Giemsa staining based Peter's 4 day test; assay type: organism-based; details: in vivo, 120 h
Mus musculus [11] = assay: Toxicity in Balb/c mouse assessed as effect on ALT level level at 20 mg/kg, iv; assay type: organism-based; details: in vivo
Mus musculus [12] = assay: Toxicity in Balb/c mouse assessed as effect on AST level level at 20 mg/kg, iv; assay type: organism-based; details: in vivo
Mus musculus [13] = assay: Toxicity in Balb/c mouse assessed as effect on urea nitrogen level level at 20 mg/kg, iv; assay type: organism-based; details: in vivo
Plasmodium berghei [14] = assay: as §2, with “time duration for complete mouse mortality” for “reduction in parasitemia”, “test (reference value: =<7 days)” for “test”; assay type: functional
Outline: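 Female Swiss mice, 6-8 weeks old, infected IP with 10⁷ P. berghei ANKA parasitized RBCs. Starting 2 h post-infection, 20 mg/kg IP (PBS vehicle; PBS-only controls) every 24 h for four days, n=4. Day-5 parasitemia read from Giemsa-stained tail-blood smears; survival followed until death.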

Mus musculus [15] = assay: Toxicity in Plasmodium berghei ANKA infected in Swiss-Harlan mouse model of cerebral malaria assessed as induction of prolonged malaise at 30 mg/kg, ip for 4 days dosed 2 hrs post infection and measured 5 days post infection by Giemsa staining based Peter's 4 day test; assay type: organism-based; details: in vivo, 120 h
Mus musculus [16] = assay: Toxicity in Balb/c mouse assessed as effect on blood electrochemical balance by measuring chloride level at 20 mg/kg, iv; assay type: organism-based; details: in vivo
Plasmodium falciparum [17] = assay: Antimalarial activity against […] Plasmodium falciparum MRC2 cultured in human O+ erythrocytes assessed as reduction in parasite growth incubated for 48 hrs by SYBR green I based fluorescence assay; assay type: functional, organism-based; details: MRC2, 48 h; outline: as §1

Structure (SMILES) | HC50 at 1 h [1] | IC50 (Plasmodium falciparum [2]) | selectivity ratio [3] | Activity (Mus musculus [4]) | LD50 at 336 h [5] | Activity (Mus musculus [6]) | IC50 (Plasmodium falciparum [7]) | Activity (Mus musculus [8]) | Activity (Plasmodium berghei [9]) | Activity (Mus musculus [10]) | Activity (Mus musculus [11]) | Activity (Mus musculus [12]) | Activity (Mus musculus [13]) | Time (Plasmodium berghei [14]) | Activity (Mus musculus [15]) | Activity (Mus musculus [16]) | IC50 (Plasmodium falciparum [17])
CCCCCCCCN(Cc1cccc2ccccc12)C(=O)C(CCCCNC(=O)OC(C)(C)C)NC(=O)OC(C)(C)C (stereo not given) | 96 µM | 3000 nM | 32 |  |  |  |  |  |  |  |  |  |  |  |  |  | 
CCCCCCN(Cc1cccc2ccccc12)C(=O)C(CCCCNC(=O)OC(C)(C)C)NC(=O)OC(C)(C)C.O=C(O)C(F)(F)F.O=C(O)C(F)(F)F (stereo not given) | 850 µM | 1000 nM | 850 | Non-Toxic | 98 mg/kg | Non-Toxic | 1400 nM | Non-Toxic | 60% | Toxic | Non-Toxic | Non-Toxic | Non-Toxic | 12 days | Toxic | Non-Toxic | 5000 nM
CCCCCCN(Cc1ccccc1)C(=O)C(CCCCNC(=O)OC(C)(C)C)NC(=O)OC(C)(C)C (stereo not given) | > 1000 µM | > 5000 nM |  |  |  |  |  |  |  |  |  |  |  |  |  |  | 
CCCCCCCCN(Cc1ccccc1)C(=O)C(CCCCNC(=O)OC(C)(C)C)NC(=O)OC(C)(C)C (stereo not given) | 564 µM | 4000 nM | 141 |  |  |  |  |  |  |  |  |  |  |  |  |  | 
